B1: Osa-1-4 twister ribozyme (parent)
chain: CCGCCUAACACUGCCAAUGCCGGUCCCAAGCCCGGAUAAAAGUGGAGGGGGCGG

Variants of: B1
Assay: self-cleavage, relative activity (ratio to wild type); higher = more cleavage; co-transcriptional
How it was run: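 A DNA template was synthesised for a 54-nucleotide twister ribozyme from Oryza sativa, with 97 % wild-type base and 1 % of each other base at each of the 48 positions downstream of the cleavage site. The ribozyme cleaved itself co-transcriptionally during 2 h of in vitro transcription at 37 °C. Reverse transcription with a template-switching oligonucleotide, PCR amplification and deep sequencing followed, and cleavage status came from reads with or without upstream sequence. Relative activity is the fraction cleaved normalised to wild type.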

| Variant | self-cleavage |
| --- | --- |
| CCGCCUCACAAUGCCAAUGCCGGUCCCAAGCCCGGAUAAAAGUGGAGGGGGCGG [A7C C11A] | 0.06 |
| CCGCCUCACAGUGCCAAUGCCGGUCCCAAGCCCGGAUAAAAGUGGAGGGGGCGG [A7C C11G] | 0.04 |
| CCGCCUCACAUUGCCAAUGCCGGUCCCAAGCCCGGAUAAAAGUGGAGGGGGCGG [A7C C11U] | 0.05 |
| CCGCCUCACACUGCCAAUGUCGGUCCCAAGCCCGGAUAAAAGUGGAGGGGGCGG [A7C C20U] | 0.06 |
| CCGCCUCACACUGCCAAUGACGGUCCCAAGCCCGGAUAAAAGUGGAGGGGGCGG [A7C C20A] | 0.06 |
| CCGCCUCACACUGCCAAUGGCGGUCCCAAGCCCGGAUAAAAGUGGAGGGGGCGG [A7C C20G] | 0.01 |
| CCGCCUCACACUGCCAAUGCCGGUCCCAAGGCCGGAUAAAAGUGGAGGGGGCGG [A7C C31G] | 0.02 |
| CCGCCUCACACUGCCAAUGCCGGUCCCAAGACCGGAUAAAAGUGGAGGGGGCGG [A7C C31A] | 0.01 |
| CCGCCUCACACUGCCAAUGCCGGUCCCAAGUCCGGAUAAAAGUGGAGGGGGCGG [A7C C31U] | 0.05 |
| CCGCCUCACACUGCCAAUGCCGGUCCCAAGCUCGGAUAAAAGUGGAGGGGGCGG [A7C C32U] | 0.02 |
| CCGCCUCACACUGCCAAUGCCGGUCCCAAGCACGGAUAAAAGUGGAGGGGGCGG [A7C C32A] | 0.04 |
| CCGCCUCACACUGCCAAUGCCGGUCCCAAGCGCGGAUAAAAGUGGAGGGGGCGG [A7C C32G] | 0.02 |
| CCGCCUCACACUUCCAAUGCCGGUCCCAAGCCCGGAUAAAAGUGGAGGGGGCGG [A7C G13U] | 0.01 |
| CCGCCUCACACUACCAAUGCCGGUCCCAAGCCCGGAUAAAAGUGGAGGGGGCGG [A7C G13A] | 0.02 |
| CCGCCUCACACUCCCAAUGCCGGUCCCAAGCCCGGAUAAAAGUGGAGGGGGCGG [A7C G13C] | 0.02 |
| CCGCCUCACACUGCCAAUGCCGGUGCCAAGCCCGGAUAAAAGUGGAGGGGGCGG [A7C C25G] | 0.02 |
| CCGCCUCACACUGCCAAUGCCGGUACCAAGCCCGGAUAAAAGUGGAGGGGGCGG [A7C C25A] | 0.05 |
| CCGCCUCACACUGCCAAUGCCGGUUCCAAGCCCGGAUAAAAGUGGAGGGGGCGG [A7C C25U] | 0.04 |
| CCGCCUCACACUGACAAUGCCGGUCCCAAGCCCGGAUAAAAGUGGAGGGGGCGG [A7C C14A] | 0.04 |
| CCGCCUCACACUGUCAAUGCCGGUCCCAAGCCCGGAUAAAAGUGGAGGGGGCGG [A7C C14U] | 0.04 |
| CCGCCUCACACUGGCAAUGCCGGUCCCAAGCCCGGAUAAAAGUGGAGGGGGCGG [A7C C14G] | 0.03 |
| CCGCCUCACACUGCCAAUGCCGGUCCCAAGCCCGGAUAAAAGUGGAGGGGGCGG [A7C] | 0.04 |
| CCGCCUCACACUGCCAAUACCGGUCCCAAGCCCGGAUAAAAGUGGAGGGGGCGG [A7C G19A] | 0.05 |
| CCGCCUCACACUGCCAAUUCCGGUCCCAAGCCCGGAUAAAAGUGGAGGGGGCGG [A7C G19U] | 0.03 |
| CCGCCUCACACUGCCAAUCCCGGUCCCAAGCCCGGAUAAAAGUGGAGGGGGCGG [A7C G19C] | 0.02 |

| Variant | self-cleavage |
| --- | --- |
| CCGCCUCACACUGCGAAUGCCGGUCCCAAGCCCGGAUAAAAGUGGAGGGGGCGG [A7C C15G] | 0.07 |
| CCGCCUCACACUGCUAAUGCCGGUCCCAAGCCCGGAUAAAAGUGGAGGGGGCGG [A7C C15U] | 0.04 |
| CCGCCUCACACUGCAAAUGCCGGUCCCAAGCCCGGAUAAAAGUGGAGGGGGCGG [A7C C15A] | 0.04 |
| CCGCCUCACACUGCCAAUGCUGGUCCCAAGCCCGGAUAAAAGUGGAGGGGGCGG [A7C C21U] | 0.04 |
| CCGCCUCACACUGCCAAUGCAGGUCCCAAGCCCGGAUAAAAGUGGAGGGGGCGG [A7C C21A] | 0.06 |
| CCGCCUCACACUGCCAAUGCGGGUCCCAAGCCCGGAUAAAAGUGGAGGGGGCGG [A7C C21G] | 0.01 |
| CCGCCUCACACUGCCAAUGCCGGUCCCAAGCCCGGAUAAAAGUGGAGGGGGAGG [A7C C52A] | 0.06 |
| CCGCCUCACACUGCCAAUGCCGGUCCCAAGCCCGGAUAAAAGUGGAGGGGGUGG [A7C C52U] | 0.06 |
| CCGCCUCACACUGCCAAUGCCGGUCCCAAGCCCGGAUAAAAGUGGAGGGGGGGG [A7C C52G] | 0.07 |
| CCGCCUCGCACUGCCAAUGCCGGUCCCAAGCCCGGAUAAAAGUGGAGGGGGCGG [A7C A8G] | 0.05 |
| CCGCCUCCCACUGCCAAUGCCGGUCCCAAGCCCGGAUAAAAGUGGAGGGGGCGG [A7C A8C] | 0.07 |
| CCGCCUCUCACUGCCAAUGCCGGUCCCAAGCCCGGAUAAAAGUGGAGGGGGCGG [A7C A8U] | 0.06 |
| CCGCCUCAUACUGCCAAUGCCGGUCCCAAGCCCGGAUAAAAGUGGAGGGGGCGG [A7C C9U] | 0.02 |
| CCGCCUCAGACUGCCAAUGCCGGUCCCAAGCCCGGAUAAAAGUGGAGGGGGCGG [A7C C9G] | 0.04 |
| CCGCCUCAAACUGCCAAUGCCGGUCCCAAGCCCGGAUAAAAGUGGAGGGGGCGG [A7C C9A] | 0.09 |
| CCGCCUCACACUGCCAAUGCCGGUCCGAAGCCCGGAUAAAAGUGGAGGGGGCGG [A7C C27G] | 0.02 |
| CCGCCUCACACUGCCAAUGCCGGUCCAAAGCCCGGAUAAAAGUGGAGGGGGCGG [A7C C27A] | 0.06 |
| CCGCCUCACACUGCCAAUGCCGGUCCUAAGCCCGGAUAAAAGUGGAGGGGGCGG [A7C C27U] | 0.03 |
| CCGCCUCACACUGCCAAUGCCGGUCUCAAGCCCGGAUAAAAGUGGAGGGGGCGG [A7C C26U] | 0.05 |
| CCGCCUCACACUGCCAAUGCCGGUCGCAAGCCCGGAUAAAAGUGGAGGGGGCGG [A7C C26G] | 0.02 |
| CCGCCUCACACUGCCAAUGCCGGUCACAAGCCCGGAUAAAAGUGGAGGGGGCGG [A7C C26A] | 0.03 |
| CCGCCUCACACUGCCAAUGCCGGUCCCAAGCCGGGAUAAAAGUGGAGGGGGCGG [A7C C33G] | 0.02 |
| CCGCCUCACACUGCCAAUGCCGGUCCCAAGCCUGGAUAAAAGUGGAGGGGGCGG [A7C C33U] | 0.04 |
| CCGCCUCACACUGCCAAUGCCGGUCCCAAGCCAGGAUAAAAGUGGAGGGGGCGG [A7C C33A] | 0.05 |
